# ChEMBL document CHEMBL4257520, “Design, synthesis and bioactivity investigation of tetrandrine derivatives as potential anti-cancer agents” (Medchemcomm, 2018)
# Active and inactive are the calls of the source. The rule behind the calls is not given here.
# Legend:
# MDA-MB-231 [1] = assay: Induction of apoptosis in human MDA-MB-231 cells assessed as increase in Bax expression at 2.5 uM after 24 hrs by Western blot analysis; assay type: functional, cell-based
# Procedure, shortened: (§1)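 MDA-MB-231 cells were treated at 2.5 μM for 24 h and lysed in RIPA buffer. Protein was resolved on 10% SDS-PAGE, transferred to PVDF, and blocked in 5% BSA for 2 h at RT. Primary antibodies were applied overnight at 4 °C and HRP-conjugated secondary antibodies for 2 h at RT. Bands were detected by ECL, with β-actin as the loading reference.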
# MDA-MB-231 [2] = assay: Induction of apoptosis in human MDA-MB-231 cells assessed as early apoptotic cells at 1.25 uM after 24 hrs by Annexin V-FITC/propidium iodide staining based flow cytometry (reference value: 2.1%); assay type: functional
# MDA-MB-231 [3] = assay: Induction of apoptosis in human MDA-MB-231 cells assessed as late apoptotic cells at 2.5 uM after 24 hrs by Annexin V-FITC/propidium iodide staining based flow cytometry (reference value: 1.9%); assay type: functional
# MDA-MB-231 [4] = assay: Induction of apoptosis in human MDA-MB-231 cells assessed as necrotic cells at 2.5 uM after 24 hrs by Annexin V-FITC/propidium iodide staining based flow cytometry (reference value: 0.3%); assay type: functional
# HEL = assay: Antiproliferative activity against HEL cells after 48 hrs by MTT assay; assay type: functional, cell-based; details: Homo sapiens
# Procedure, shortened: (§2)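 MTT assay on human cancer lines held at 37 °C, 95% humidity, 5% CO2. Cells were exposed to compounds at 20.0–0.5 μM for 48 h, then washed twice with PBS. MTT (5 mg mL–1 in PBS) was added for 4 h at 37 °C, the formazan was dissolved in DMSO, and A490 was read. IC50 comes from replicate wells over three independent experiments.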
# MDA-MB-231 [5] = assay: Induction of apoptosis in human MDA-MB-231 cells assessed as late apoptotic cells at 1.25 uM after 24 hrs by Annexin V-FITC/propidium iodide staining based flow cytometry (reference value: 1.9%); assay type: functional
# L02 = assay: Cytotoxicity against human HL7702 cells after 48 hrs by MTT assay; assay type: cell-based; details: L02, 48 h
# Procedure, shortened: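 Normal human liver HL7702 cells were assessed by MTT assay, with formazan absorbance as the read-out, to give an IC50 for cytotoxicity.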
# K562 = assay: Antiproliferative activity against human K562 cells after 48 hrs by MTT assay; assay type: functional, cell-based; details: K562, 48 h; procedure, shortened: as §2
# [6] = Antiproliferative activity against human WM9 cells after 48 hrs by MTT assay; assay type: functional, cell-based; details: WM9, 48 h; procedure, shortened: as §2
# MDA-MB-231 [7] = assay: Induction of apoptosis in human MDA-MB-231 cells assessed as necrotic cells at 1.25 uM after 24 hrs by Annexin V-FITC/propidium iodide staining based flow cytometry (reference value: 0.3%); assay type: functional
# MDA-MB-231 [8] = assay: Induction of apoptosis in human MDA-MB-231 cells assessed as live cells at 2.5 uM after 24 hrs by Annexin V-FITC/propidium iodide staining based flow cytometry (reference value: 95.7%); assay type: functional
# MDA-MB-231 [9] = assay: Induction of apoptosis in human MDA-MB-231 cells assessed as live cells at 1.25 uM after 24 hrs by Annexin V-FITC/propidium iodide staining based flow cytometry (reference value: 95.7%); assay type: functional
# MDA-MB-231 [10] = assay: Induction of apoptosis in human MDA-MB-231 cells assessed as decrease in Bcl2 expression at 2.5 uM after 24 hrs by Western blot analysis; assay type: functional, cell-based; procedure, shortened: as §1
# MDA-MB-231 [11] = assay: Induction of apoptosis in human MDA-MB-231 cells assessed as decrease in Bcl-xl expression at 2.5 uM after 24 hrs by Western blot analysis; assay type: functional, cell-based; procedure, shortened: as §1
# PC-3 = assay: Antiproliferative activity against human PC3 cells after 48 hrs by MTT assay; assay type: functional, cell-based; details: PC-3, 48 h; procedure, shortened: as §2
# MDA-MB-231 [12] = assay: Induction of apoptosis in human MDA-MB-231 cells assessed as early apoptotic cells at 2.5 uM after 24 hrs by Annexin V-FITC/propidium iodide staining based flow cytometry (reference value: 2.1%); assay type: functional
# MDA-MB-231 [13] = assay: Antiproliferative activity against human MDA-MB-231 cells after 48 hrs by MTT assay; assay type: functional, cell-based; details: MDA-MB-231, 48 h; procedure, shortened: as §2
# MDA-MB-231 [14] = assay: Induction of apoptosis in human MDA-MB-231 cells assessed as increase in cleaved PARP expression at 2.5 uM after 24 hrs by Western blot analysis; assay type: functional, cell-based; procedure, shortened: as §1
# MDA-MB-231 [15] = assay: Induction of apoptosis in human MDA-MB-231 cells after 24 hrs by Annexin V-FITC/propidium iodide staining based flow cytometry; assay type: functional, cell-based
structure (smiles),measurement,setting,value
COc1cc(NS(=O)(=O)c2ccc3ccccc3c2)c2cc1Oc1ccc(cc1)C[C@H]1c3cc(c(OC)cc3CCN1C)Oc1c(OC)c(OC)cc3c1[C@H](C2)N(C)CC3,Activity,MDA-MB-231 [1],Active
same,Activity,MDA-MB-231 [2],3.8%
same,Activity,MDA-MB-231 [3],27.2%
same,Activity,MDA-MB-231 [4],1.5%
same,IC50,HEL,2.33 µM
same,Activity,MDA-MB-231 [5],9.6%
same,IC50,L02,14.4 µM
same,IC50,K562,1.68 µM
same,IC50,[6],4.74 µM
same,Activity,MDA-MB-231 [7],0.7%
same,Activity,MDA-MB-231 [8],42.6%
same,Activity,MDA-MB-231 [9],85.9%
same,Activity,MDA-MB-231 [10],Active
same,Activity,MDA-MB-231 [11],Active
same,IC50,PC-3,3.96 µM
same,Activity,MDA-MB-231 [12],28.6%
same,IC50,MDA-MB-231 [13],1.18 µM
same,Activity,MDA-MB-231 [14],Active
same,Activity,MDA-MB-231 [15],Dose-dependent effect
